# Laboratory results from ChEMBL document CHEMBL1157875, “Thiosemicarbazones, semicarbazones, dithiocarbazates and hydrazide/hydrazones: anti-Mycobacterium tuberculosis activity and cytotoxicity” (Eur J Med Chem, 2010).
# Experiments:
# [1] = tested on: J774; test: Cytotoxicity against mouse J774 cells after 24 hrs by resazurin assay; assay type: cell-based; conditions: J774, 24 h
# Procedure, shortened: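 J774 macrophages grown to confluence at 37 °C in 5% CO2, then seeded at 1 × 10^5 cells/mL and allowed 24 h to adhere. Resazurin added for 6 h; fluorescence read at 530 nm excitation, 590 nm emission.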
# [2] = tested on: Mycobacterium tuberculosis; test: Antimycobacterial activity against Mycobacterium tuberculosis H37Rv after 7 days by resazurine microtiter assay; assay type: functional; conditions: 168 h
# Procedure, shortened: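 M. tuberculosis broth microdilution (REMA). Compounds dissolved as DMSO stocks and diluted in Middlebrook 7H9 broth with OADC enrichment. Culture and compounds combined in 96-well plates, in triplicate, incubated 7 days at 37 °C. Resazurin then added; fluorescence read at 530 nm excitation, 590 nm emission. Isoniazid run on every plate as standard.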
# [3] = Selectivity index, ratio of IC50 for mouse J774 cells to MIC for Mycobacterium tuberculosis H37Rv; assay type: functional
Compound,IC50 [1] [µM],MIC [2] [µM],Selectivity Index [3]
S=C(N/N=C(/C(=N/NC(=S)Nc1ccccc1)c1ccccc1)c1ccccc1)Nc1ccccc1,2460,49.1,50
O=C(N/N=C(/C(=N/NC(=O)c1ccncc1)c1ccccc1)c1ccccc1)c1ccncc1,349,27.9,12.5
O=C(N/N=C/c1ccccn1)c1ccccc1O,1300,≥ 1040,<=1.25
C/C(=N\NC(=S)N1CCCCCC1)c1ccccn1,4520,≥ 181,<=25
C/C(=N\NC(=S)Nc1ccccc1)c1ccccn1,–,57.7,–
O=C(N/N=C/c1ccccc1O)c1ccccc1O,1220,122,10
C/C(=N\NC(N)=S)c1ccccn1,–,161,–
CNC(=S)N/N=C(\C)c1ccccn1,–,37.5,–
CCNC(=S)N/N=C(\C)c1ccccn1,2810,14.1,200
